Experimental data reported in PMC6554731 (Bioorganic & medicinal chemistry, 2019).
Each block holds one compound with its values, some of them ahead of it.

Tests used:
human Ero1α = target: T1, human Ero1α (Homo sapiens, UniProt Q96HE7, C104A/C131A/C166A); assay: Amplex Red/Ero1α catalytic assay; format: biochemical
T1 sequence (Q96HE7 22-468 C104A/C131A/C166A): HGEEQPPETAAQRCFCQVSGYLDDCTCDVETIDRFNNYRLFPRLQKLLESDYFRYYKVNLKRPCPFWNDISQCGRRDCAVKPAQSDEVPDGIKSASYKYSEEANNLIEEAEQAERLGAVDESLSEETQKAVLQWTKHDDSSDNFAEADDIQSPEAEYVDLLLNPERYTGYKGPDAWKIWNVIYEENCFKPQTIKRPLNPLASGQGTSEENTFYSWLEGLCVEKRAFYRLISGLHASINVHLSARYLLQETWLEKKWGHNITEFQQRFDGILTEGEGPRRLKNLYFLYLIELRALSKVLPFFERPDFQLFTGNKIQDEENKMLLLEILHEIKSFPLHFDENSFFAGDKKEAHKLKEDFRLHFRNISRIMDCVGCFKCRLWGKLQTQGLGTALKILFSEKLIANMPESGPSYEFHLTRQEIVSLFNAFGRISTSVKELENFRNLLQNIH
Summary of the method: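 Hyperactive His-tagged human Ero1α (residues 22–468) expressed in E. coli BL21(DE3)RIL, Ni-NTA purified, oxidised with ferricyanide, monomeric gel-filtration fraction; 0.0625 mg/mL enzyme with HRP, 25 μM Amplex Red, human PDI (18–479) substrate 0.250–0.008 mg/mL, test compound 200–0.01 μM, 50 mM sodium phosphate pH 7.4; 30 min, 37 °C; fluorescence Ex 530/Em 590; two experiments in triplicate.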

U266 cells [1] = assay: Western blot analysis of ER stress markers; format: cell-based; conditions: U266, 2, 4 and 8 h
Summary of the method: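 U266 lysates taken after 2, 4 and 8 h with DMSO or test compound, run on 8–10% SDS-PAGE and transferred to PVDF. Membranes blocked 1 h at room temperature in 5% milk/TBST, probed overnight at 4 °C for p-eIF2α, ATF4, ATF6 and β-actin, then HRP secondary for 1 h. Chemiluminescent detection; n=3 independent assays.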

U266 cells [2] = assay: Annexin V/propidium iodide double-staining assay; format: cell-based; conditions: 25 μM, 18 h
Summary of the method: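 U266 cells exposed to DMSO vehicle or 25 μM test compound for 18 h, then washed in ice-cold PBS and stained with Annexin V-FITC/PI in binding buffer for 15 min at 37 °C in the dark. Flow cytometry counted at least 10,000 cells per sample. Means ± SD from three independent experiments.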

Ero1L = conditions: cited from earlier work
normal PBMCs = assay: Cell death in normal PBMCs; format: cell-based; conditions: data not shown
Solubility observations = format: physicochemical

- Activity against Ero1L (derivative screen, Supplementary Fig. 2) (human Ero1α): inactive
Compound: CC1=NN(c2ccccc2)C(=O)/C1=C/c1ccc(-c2cccc(Br)c2)o1 [AK968]

- Activity against Ero1L (derivative screen, Supplementary Fig. 2) (human Ero1α): marginally active
Compound: CC1=NN(c2ccc(C)cc2)C(=O)/C1=C/c1ccc(-c2ccc(C(=O)O)cc2)o1 [AN968]

Compound: O=C(O)c1cc(N2N=C(C(F)(F)F)/C(=C/c3ccc(-c4ccccc4)o3)C2=O)ccc1Cl [EN460]
- ATF4 level (U266 cells [1]): modest increase
- full length ATF6 level (U266 cells [1]): reduced levels
- p-eIF2α level (U266 cells [1]): robust increase
- Apoptosis (Annexin V positive cells) (U266 cells [2]): induces apoptosis
- Inhibition of the Ero1L enzyme (Ero1L): low micromolar range
- Mode of Ero1L inhibition (human Ero1α; increasing substrate PDI with different EN460 concentrations): competitive
- Km (human Ero1α; substrate PDI, with EN460): increased
- Vmax (human Ero1α; substrate PDI, with EN460): largely stated the same
- Cell death in normal PBMCs (normal PBMCs): sufficient to induce cell death
- Solubility (Solubility observations): poor solubility
- Reachable concentration in vitro (Solubility observations; limited by poor solubility): ≤ 200 µM

- Solubility (Solubility observations): comparable in solubility to EN460
Compound: [N-]=[N+]=Nc1cccc(-c2ccc(/C=C3/C(=O)N(c4ccc(Cl)c(C(=O)O)c4)N=C3C(F)(F)F)o2)c1 [PB-10, (E)-5-(4-((5-(3-azidophenyl)furan-2-yl)methylene)-5-oxo-3-(trifluoromethyl)-4,5-dihydro-1H-pyrazol-1-yl)-2-chlorobenzoic acid]

- Solubility in physiological buffers (Solubility observations; e.g. PBS pH 7.4): less soluble
Compound: [N-]=[N+]=Nc1ccc(-c2ccc(/C=C3/C(=O)N(c4ccc(Cl)c(C(=O)O)c4)N=C3C(F)(F)F)o2)cc1 [PB-11, (E)-5-(4-((5-(4-azidophenyl)furan-2-yl)methylene)-5-oxo-3-(trifluoromethyl)-4,5-dihydro-1H-pyrazol-1-yl)-2-chlorobenzoic acid]
